# High-throughput results: PubChem BioAssay, several laboratories
# Tn6 DDE FP – inhibitors of Tn6 peptide binding to fibrin DD(E), primary screen, biochemical, fluorescence polarization, human fibrin, Tn6 probe; 370,000 tested, 0.21% active; AID 720509, 2013; Fibrin DD(E) TRITC-Tn6 fluorescence polarization displacement; inhibition, % at 8.3 µM;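 active = inhibition above a per-campaign cutoff: mean of compounds within control limits plus 3 SD, cut at about 15% in these data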;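 note: 0% = median of all compound wells on the plate and 100% = blocking peptide control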
# ADAM10 inh – human ADAM10 inhibitors, primary screen, biochemical, QFRET, HTS. Disintegrin and metalloproteinase domain-containing protein 10 (Homo sapiens), O14672. recombinant ADAM10, EDANS/DABCYL FRET peptide cleavage, 3 h. inhibition, % at 7 µM. 370,000 tested, 0.62% active;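 active = inhibition above a per-campaign cutoff equal to the mean of compounds falling between control-based bounds plus 3 SD, cut at about 20% in these data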;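 note: 0% = DMSO wells while the 100% control is not disclosed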
# Target sequence (O14672 214-748 limits assumed): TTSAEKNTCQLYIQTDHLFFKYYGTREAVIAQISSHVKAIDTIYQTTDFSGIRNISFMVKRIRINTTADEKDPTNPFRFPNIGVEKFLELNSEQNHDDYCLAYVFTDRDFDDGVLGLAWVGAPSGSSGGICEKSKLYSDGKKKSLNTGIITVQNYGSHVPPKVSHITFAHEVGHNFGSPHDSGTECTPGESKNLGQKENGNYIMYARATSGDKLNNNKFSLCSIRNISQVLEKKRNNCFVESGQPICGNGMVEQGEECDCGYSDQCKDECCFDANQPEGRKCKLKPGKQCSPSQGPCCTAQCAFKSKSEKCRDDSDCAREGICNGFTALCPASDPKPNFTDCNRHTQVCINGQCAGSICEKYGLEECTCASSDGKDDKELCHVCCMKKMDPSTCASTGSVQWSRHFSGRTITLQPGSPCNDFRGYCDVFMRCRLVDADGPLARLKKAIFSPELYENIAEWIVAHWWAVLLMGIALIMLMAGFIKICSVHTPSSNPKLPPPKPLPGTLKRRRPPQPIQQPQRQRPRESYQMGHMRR
# ADAM17 inh – ADAM17 inhibitors, primary screen, biochemical, QFRET; inhibition, % at 6.95 µM; recombinant ADAM17, EDANS/DABCYL FRET peptide cleavage; 370,000 tested, 0.83% active;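 active = inhibition above the mean of compounds lying between control limits plus 3 SD, set per campaign, cut at about 8.5% in these data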;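 note: 0% = DMSO-only wells as the low control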
# Tn7 DDE FP – inhibitors of Tn7 peptide binding to fibrin DD(E), primary screen, biochemical, fluorescence polarization, human fibrin, Tn7 probe; FP displacement of FITC-Tn7 peptide from fibrin DD(E); 0% = median of compound wells per plate; 370,000 tested, 0.13% active; inhibition, % at 8.3 µM; Fibrinogen beta chain (Homo sapiens), P02675; AID 720508, 2013;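 active = inhibition above the mean of compounds falling within the control limits plus 3 SD of them, cut at about 14% in these data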;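 note: 0% = plate median of compound wells and 100% = 10 µM Aha-Tn7 peptide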
#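 Assay system: human fibrin DD(E). Input: DD(E) 2 µM final. Medium: Tris buffer with calcium and detergent, pH 7.8. Compound dosing: single point at 8.3 µM. Timing: 10 min plus 3 h, room temperature. Technique: fluorescence polarization of the labelled Tn7 tracer. Read-out: percent inhibition. Replicates: singlicate testing.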
# MT1-MMP act inh – blockers of MT1-MMP proenzyme processing, primary screen, HT1080 RFP-PRO-GFP cells, GFP/RFP fluorescence; Matrix metalloproteinase-14 (Homo sapiens), P50281; GFP/RFP ratio fluorescence, overnight; percent of plate control window, DMSO zero; GFP/RFP ratio change, % at 20 µM; 360,000 tested, 0.061% active;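 active = GFP/RFP ratio change of at least 30% with cell ATP level not reduced by more than half and red fluorescence within 50% of control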
#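 Assay system – RFP-PRO-GFP reporter HT1080 cells · Compound dosing – single dose of 20 µM compound, 1% DMSO final · Incubation – overnight compound exposure at 37 °C · Measure – GFP/RFP fluorescence ratio · Benchmarks – DMSO wells and RFP-L50D-GFP cells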
# ADAM10 confirm – human ADAM10 inhibitors, confirmation, biochemical, QFRET, triplicate; shares compounds with ADAM10 inh; ADAM10 QFRET peptide cleavage, EDANS fluorescence; inhibition, % at 6.95 µM; 2,100 tested, 1% active; AID 743208, 2013;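 active = inhibition above about 20% chosen separately for each screening run, limit read from the data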;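 note: 0% = DMSO wells and 100% = marimastat wells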
# ADAM17 ctr – ADAM17 inhibitors, counter-screen for ADAM10 exosite inhibitor project, biochemical, QFRET, high throughput. shares compounds with ADAM10 inh. ADAM17 QFRET peptide cleavage, EDANS fluorescence. inhibition, % at 6.95 µM. 2,100 tested, 0.5% active;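 active = mean triplicate inhibition above the solvent-only control wells' mean plus 3 SD, cut at about 12% in these data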;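 note: 0% = DMSO wells and 100% = marimastat wells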
# Active calls of the source: *; nt = not tested or not shown. Only some compounds are listed: those with a hit (about 1.6% of all), similar ones and a draw of the others.
SMILES,Tn6 DDE FP,ADAM10 inh,ADAM17 inh,Tn7 DDE FP,MT1-MMP act inh,ADAM10 confirm,ADAM17 ctr
CCN(C)c1cc2c(c3c1ccn3C)C1CCC2C1 (configuration not stated),1,-11,-5,2,-1,nt,nt
CC(C)c1[nH]nc2c1C(c1ccccc1)NC2=O (configuration not stated),2,-6,-1,-9,nt,nt,nt
CC(O)(c1ccc(F)c(F)c1)c1nc(-c2cc(F)cc(F)c2)cs1 (configuration not stated),-10,20*,5,1,7,4,2
COc1ccccc1CCC(=O)N(C)CC(=O)Nc1ccc(Cl)c(C(F)(F)F)c1,-7,22*,5,0,-1,2,1
Cc1cccc(OCc2n[nH]c(=S)n2C2CCCCC2)c1,-7,21*,6,-3,1,0,0
CN(c1ccc(OCC(=O)OCC(=O)Nc2ccc(F)cc2)cc1)S(=O)(=O)c1ccc(Cl)cc1,-1,20*,1,2,4,6,2
O=C(Nc1ccn(Cc2ccccc2F)n1)c1ccc(COc2ccc(Br)cc2)cc1,-18,20*,3,-7,-1,5,1
COc1cc(C(O)c2nc(-c3cccc(C(F)(F)F)c3)cs2)ccc1F (configuration not stated),13,21*,8,-7,1,5,1
Cc1scc(C(=O)NNC(=S)NC(C)c2ccccc2)c1C (configuration not stated),-6,27*,5,6,6,0,0
COc1cccc(NC(=O)CN(C)C(=O)c2cn(-c3ccccc3)nc2-c2cccnc2)c1,-1,-9,-9,7,-3,nt,nt
OC(CN1CCN(c2ccccn2)CC1)Cn1c2ccc(Cl)cc2c2cc(Cl)ccc21 (configuration not stated),-1,22*,8,3,-2,10,4
CC(O)(c1ccc(F)c(F)c1)c1nc(/C=C/c2ccc(C(F)(F)F)cc2)cs1 (configuration not stated),-1,11,8,7,0,nt,nt
N#Cc1c(NC(=O)CSc2n[nH]c(N)n2)oc(-c2ccccc2)c1-c1ccccc1,-7,20*,7,3,0,4,3
CCn1c(Cc2cccs2)nnc1SCC(=O)Nc1ccc(OCc2ccccc2)cc1,0,12,5,4,nt,nt,nt
COC(=O)N1CCCC1c1cccc2[nH]cc(C)c12 (configuration not stated),-5,-12,-6,-5,nt,nt,nt
COc1ccccc1CCC(=O)Nc1nccs1,3,-9,-6,1,-3,nt,nt
CC(C)C[C@H]1CN([C@@H](Cc2ccccc2)CN2CCC[C@H]2CN2C(=O)C(=O)NC[C@@H]2Cc2ccccc2)C(=O)C(=O)N1CC1CCCCCC1,-4,-19,1,-3,nt,nt,nt
CC(C)(C)OC(=O)[C@H](Cc1ccccc1)NC(=O)c1nc[nH]c1C(=O)N1CCN(c2ccccc2)CC1,-4,22*,7,-8,-1,5,2
COc1ccc(-n2c(=S)[nH]c3cc(C(=O)NCc4ccc(F)cc4)ccc3c2=O)c(OC)c1,-3,23*,6,-1,3,1,1
CC(O)(c1ccccc1)c1nc(-c2ccc(F)c(Cl)c2)cs1 (configuration not stated),1,15,3,9,3,nt,nt
COc1ccc(C2C(C(=O)N3CCN(c4ccccc4C)CC3)CC(=O)N2c2ccc(OC)cc2)cc1 (configuration not stated),-5,3,-2,-2,nt,nt,nt
COc1ccc(N2CCN(C(=O)c3ccc(C(C)(C)C)cc3)CC2)cc1,1,88*,-5,-2,3,1,0
O=C(/C=C/c1ccccc1)NC(NC(=S)Nc1cccc(O)c1)C(Cl)(Cl)Cl (configuration not stated),-5,21*,6,-4,2,8,2
COc1ccccc1NS(=O)(=O)c1cccc(C(=O)OCc2nc3ccccc3s2)c1,-8,21*,8,-4,-3,7,2
CC(NC(N)=O)C(=O)Nc1ccc(Cl)c(S(=O)(=O)Nc2ccc(Cl)cc2)c1 (configuration not stated),3,5,-2,11,1,nt,nt
SMILES,Tn6 DDE FP,ADAM10 inh,ADAM17 inh,Tn7 DDE FP,MT1-MMP act inh,ADAM10 confirm,ADAM17 ctr
C=CCN1C(=O)c2[nH]nc(-c3ccccc3)c2C1c1ccc(C)cc1 (configuration not stated),-4,-8,-2,5,nt,nt,nt
COc1ccc(NC(=O)CC2C(=O)N(CCc3ccccc3)C(=S)N2Cc2cccnc2)cc1 (configuration not stated),1,22*,6,5,3,4,1
Cc1cccc(NC(=O)CSc2ncnc3sc4c(c23)CCCC4)c1,0,-2,-2,-5,nt,nt,nt
O=S(=O)(c1cccc(C(F)(F)F)c1)N1CCC(CO)(CCCc2ccccc2)CC1,4,22*,8,6,3,1,1
CN(c1ccccc1)S(=O)(=O)c1ccc(NC(=O)c2ccc(F)cc2)cc1,-9,21*,7,4,1,3,1
O=C(Nc1ccc(Cl)c(Cl)c1)c1ccc(Cn2cc(Cl)cn2)cc1,-10,29*,8,2,1,8,2
CC(C)Cc1ccc(C(C)C(=O)Nc2ccc(O)cc2)cc1 (configuration not stated),1,21*,5,1,1,1,1
